Active and inactive are the calls of the source. The calls are words filed in the database; no cut-off is given here.
tested on: Mus musculus; assay: Hypercalcemic effect in ICR mouse at 0.5 to 5 mg/kg/day, ip administered for 7 days measured on day 8 post-dose by MTB-based assay relative to control; assay type: ADME, organism-based; conditions: in vivo, 168 h
Method in brief: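 Mice were dosed i.p. over a 7-day period and serum calcium was then measured. Each dose level was compared with a vehicle-treated control group (saline cited as the comparator). Data are mean ± SEM, n = 6 per group. Significance versus vehicle was reported at p < 0.05, 0.01 and 0.001.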

Compound	Activity
CCn1c(C(=O)N(C)CC(=O)O)ccc1C(CC)(CC)c1ccc(OCCC(O)(CC)CC)c(C)c1	Non-Toxic

tested on: MCF7; assay: Antiproliferative activity against human MCF7 cells after 48 hrs by MTT assay; assay type: functional, cell-based; conditions: MCF7, 48 h

Compound	IC50 [nM]
CCC(C)C(NC(=O)c1ccc(C(CC)(CC)c2ccc(OCCC(O)(CC)CC)c(C)c2)n1CC)C(=O)OC (stereo unspecified)	> 50000
CCn1c(C(=O)N(C)CC(=O)O)ccc1C(CC)(CC)c1ccc(OCCC(O)(CC)CC)c(C)c1	79

tested on: PC-3; assay: Antiproliferative activity against human PC3 cells after 48 hrs by MTT assay; assay type: functional, cell-based; conditions: PC-3, 48 h

Compound	IC50 [nM]
CCC(C)C(NC(=O)c1ccc(C(CC)(CC)c2ccc(OCCC(O)(CC)CC)c(C)c2)n1CC)C(=O)OC (stereo unspecified)	> 50000
CCn1c(C(=O)N(C)CC(=O)O)ccc1C(CC)(CC)c1ccc(OCCC(O)(CC)CC)c(C)c1	2250

tested on: Caco-2; assay: Antiproliferative activity against human Caco2 cells after 48 hrs by MTT assay; assay type: functional, cell-based; conditions: Caco-2, 48 h

Compound	IC50 [nM]
CCC(C)C(NC(=O)c1ccc(C(CC)(CC)c2ccc(OCCC(O)(CC)CC)c(C)c2)n1CC)C(=O)OC (stereo unspecified)	> 50000
CCn1c(C(=O)N(C)CC(=O)O)ccc1C(CC)(CC)c1ccc(OCCC(O)(CC)CC)c(C)c1	2740

tested on: HepG2; assay: Antiproliferative activity against human HepG2 cells after 48 hrs by MTT assay; assay type: functional, cell-based; conditions: HepG2, 48 h

Compound	IC50 [nM]
CCC(C)C(NC(=O)c1ccc(C(CC)(CC)c2ccc(OCCC(O)(CC)CC)c(C)c2)n1CC)C(=O)OC (stereo unspecified)	> 50000
CCn1c(C(=O)N(C)CC(=O)O)ccc1C(CC)(CC)c1ccc(OCCC(O)(CC)CC)c(C)c1	5710

tested on: L02; assay: Antiproliferative activity against human L02 cells after 48 hrs by MTT assay; assay type: cell-based; conditions: L02, 48 h

Compound	IC50 [nM]
CCC(C)C(NC(=O)c1ccc(C(CC)(CC)c2ccc(OCCC(O)(CC)CC)c(C)c2)n1CC)C(=O)OC (stereo unspecified)	> 50000
CCn1c(C(=O)N(C)CC(=O)O)ccc1C(CC)(CC)c1ccc(OCCC(O)(CC)CC)c(C)c1	2150

target: T1, Vitamin D3 receptor (Homo sapiens) (UniProt P11473); assay: Transactivation of human GAL4-fused VRD expressed in HEK293 cells co-transfected with human RXRalpha/VDRE after 24 hrs by dual luciferase reporter gene assay; assay type: cell-based; conditions: not given
T1 sequence (whole entry): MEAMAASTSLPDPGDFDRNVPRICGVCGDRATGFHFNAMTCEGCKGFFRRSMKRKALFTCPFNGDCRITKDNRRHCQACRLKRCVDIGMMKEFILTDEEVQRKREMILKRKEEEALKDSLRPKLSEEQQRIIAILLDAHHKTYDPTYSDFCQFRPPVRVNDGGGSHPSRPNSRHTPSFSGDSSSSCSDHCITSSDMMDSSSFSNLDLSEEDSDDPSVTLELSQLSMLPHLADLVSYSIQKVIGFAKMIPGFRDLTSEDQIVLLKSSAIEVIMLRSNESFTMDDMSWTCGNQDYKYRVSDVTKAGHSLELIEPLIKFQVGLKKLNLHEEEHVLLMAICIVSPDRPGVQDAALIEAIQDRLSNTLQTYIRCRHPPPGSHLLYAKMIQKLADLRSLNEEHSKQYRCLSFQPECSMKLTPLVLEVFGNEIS

Compound	Activity
CCn1c(C(=O)N(C)CC(=O)O)ccc1C(CC)(CC)c1ccc(OCCC(O)(CC)CC)c(C)c1	Dose-dependent effect

target: T2, Vitamin D3 receptor (Homo sapiens, UniProt P11473); assay: Displacement of fluormone VDR red from human full length VDR after 4 hrs by fluorescence polarization assay; conditions: not given
T2 sequence (P11473 whole entry): T1 sequence (whole entry)

Compound	IC50 [nM]
CCn1c(C(=O)N(C)CC(=O)O)ccc1C(CC)(CC)c1ccc(OCCC(O)(CC)CC)c(C)c1	873

tested on: MCF7; assay: Induction of cell cycle arrest in human MCF7 cells assessed as accumulation at G0/G1 phase at 1 uM after 24 hrs by propidium iodide-staining based flow cytometry (reference value: 56.03%); assay type: functional; conditions: not given

Compound	Activity [%]
CCn1c(C(=O)N(C)CC(=O)O)ccc1C(CC)(CC)c1ccc(OCCC(O)(CC)CC)c(C)c1	61.76

tested on: MCF7; assay: Induction of cell cycle arrest in human MCF7 cells assessed as accumulation at G2/M phase at 1 uM after 24 hrs by propidium iodide-staining based flow cytometry (reference value: 12.41%); assay type: functional; conditions: not given

Compound	Activity [%]
CCn1c(C(=O)N(C)CC(=O)O)ccc1C(CC)(CC)c1ccc(OCCC(O)(CC)CC)c(C)c1	10.57

tested on: MCF7; assay: Induction of cell cycle arrest in human MCF7 cells assessed as accumulation at S phase at 1 uM after 24 hrs by propidium iodide-staining based flow cytometry (reference value: 31.55%); assay type: functional; conditions: not given

Compound	Activity [%]
CCn1c(C(=O)N(C)CC(=O)O)ccc1C(CC)(CC)c1ccc(OCCC(O)(CC)CC)c(C)c1	27.68

tested on: MCF7; assay: Induction of apoptosis in human MCF7 cells assessed as viable cells at 1 uM after 24 hrs by Annexin V-FITC/propidium iodide-staining based flow cytometry (reference value: 98.2%); assay type: functional; conditions: MCF7, 24 h, read-out: Activity

Compound	viability at 1 µM [%]
CCn1c(C(=O)N(C)CC(=O)O)ccc1C(CC)(CC)c1ccc(OCCC(O)(CC)CC)c(C)c1	87.8

tested on: MCF7; assay: Induction of apoptosis in human MCF7 cells assessed as early apoptotic cells at 1 uM after 24 hrs by Annexin V-FITC/propidium iodide-staining based flow cytometry (reference value: 1.74%); assay type: functional; conditions: not given

Compound	Activity [%]
CCn1c(C(=O)N(C)CC(=O)O)ccc1C(CC)(CC)c1ccc(OCCC(O)(CC)CC)c(C)c1	8.42

tested on: MCF7; assay: Induction of apoptosis in human MCF7 cells assessed as late apoptotic cells at 1 uM after 24 hrs by Annexin V-FITC/propidium iodide-staining based flow cytometry (reference value: 0.062%); assay type: functional; conditions: not given

Compound	Activity [%]
CCn1c(C(=O)N(C)CC(=O)O)ccc1C(CC)(CC)c1ccc(OCCC(O)(CC)CC)c(C)c1	3.66

tested on: MCF7; assay: Induction of apoptosis in human MCF7 cells assessed as necrotic cells at 1 uM after 24 hrs by Annexin V-FITC/propidium iodide-staining based flow cytometry (reference value: 0.031%); assay type: functional; conditions: not given

Compound	Activity [%]
CCn1c(C(=O)N(C)CC(=O)O)ccc1C(CC)(CC)c1ccc(OCCC(O)(CC)CC)c(C)c1	0.17

tested on: HepG2; assay: Induction of cell cycle arrest in human HepG2 cells at 1 uM after 24 hrs by propidium iodide-staining based flow cytometry; assay type: functional; conditions: not given

Compound	Activity
CCn1c(C(=O)N(C)CC(=O)O)ccc1C(CC)(CC)c1ccc(OCCC(O)(CC)CC)c(C)c1	Active

Source: ChEMBL document CHEMBL4033800, “Further Developments of the Phenyl-Pyrrolyl Pentane Series of Nonsteroidal Vitamin D Receptor Modulators as Anticancer Agents” (J Med Chem, 2018)
